# An excerpt weighted towards active compounds, which were near 1.4% of everything screened.
# UBC9 SUMO inh: SUMOylation inhibition. P63279. HTRF SUMOylation assay, SAE1/SAE2 + UBC9, in vitro. inhibition, % at 35 µM. 290,000 compounds, 0.36% hits. AID 2006; in the data active means inhibition above about 50%, passing the limit was not always enough
# CTSL1 counter: counter-screen for PFM18AAP inhibitors: inhibitors of F. hepatica cathepsin L1; recombinant F. hepatica cathepsin L1, Z-Leu-Arg-MCA fluorescence; inhibition, % at 5.96 µM; AID 1906; 300,000 compounds, 0.49% hits;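 active means inhibition above the mean of all tested compounds plus 3 SD, set per screening campaign, cut at about 17% in these data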;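 further: 0% = plate median of test compound wells and 100% = 1 µM Z-Phe-Ala-diazomethylketone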
# UCH37 DUB inh: human UCH37 deubiquitinating enzyme inhibition | Q9Y5K5 | purified proteasome/UCH37, Ub-AMC cleavage fluorescence | inhibition, % (no concentration beside the values) | 330,000 compounds, 0.33% hits;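 active means mean inhibition over replicate wells above about 20%, limit read from the data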;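 further: 0% = compound-free wells with enzyme and 100% = wells lacking proteasome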
# Target sequence (Q9Y5K5 whole entry, looked up): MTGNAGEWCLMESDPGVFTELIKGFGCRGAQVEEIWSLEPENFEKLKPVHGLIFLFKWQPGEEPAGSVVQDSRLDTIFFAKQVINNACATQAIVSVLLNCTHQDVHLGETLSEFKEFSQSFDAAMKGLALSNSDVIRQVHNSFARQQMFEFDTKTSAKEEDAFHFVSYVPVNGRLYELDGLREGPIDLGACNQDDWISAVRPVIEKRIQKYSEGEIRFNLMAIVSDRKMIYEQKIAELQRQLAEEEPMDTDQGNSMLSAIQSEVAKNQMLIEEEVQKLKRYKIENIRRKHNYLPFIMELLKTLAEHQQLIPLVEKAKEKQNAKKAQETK
#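 Test system – human UCH37 enzyme supplied as purified proteasome complex · Incubation – 30 min preincubation with enzyme, 25 min cleavage at room temperature · Detection – AMC fluorescence from Ub-AMC cleavage, excitation 355 nm, emission 460 nm · Benchmarks – no-proteasome wells (full inhibition) and compound-free wells (no inhibition)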
# Neddylation inh: blocks human cullin neddylation. TR-FRET cullin neddylation, biochemical. 360,000 compounds, 0.58% hits. inhibition, % at 25 µM; in the data active means inhibition above about 36%
# Numbers without * were called inactive; i = inactive; u = inconclusive; x = not tested or not shown; ! = not active in a repeat.
SMILES,UBC9 SUMO inh,CTSL1 counter,UCH37 DUB inh,Neddylation inh
Cc1ccc(S(=O)(=O)C(C#N)c2nc3ccccc3nc2N2CCC(C)CC2)cc1 (stereo not given),81*,x,-6,23
CCOC(=O)c1ccc(N=Cc2nc(-c3ccccc3)oc2OC(C)=O)cc1,7,31*,7,10
CN(C)CCOC(=O)C1(c2ccccc2)CCOCC1,-34,1,20*!,-7
O=C(NC1=C(Nc2ccc(F)cc2)C(=O)c2ccccc2C1=O)c1ccc(Cl)cc1,3,5,21*,-16
NS(=O)(=O)c1ccc(NC2=CC(=O)C(=O)c3ccccc32)cc1,x,17*,x,-24
N#Cc1cnn(Cc2ccccc2)c1N=CN1CCOCC1,x,x,-2,x
O=C1C2C3C=CC([C@@H]2C(=O)N1Cc1cccnc1)C31CC1 (stereo not given in full),7,4,1,-5
CCn1c(/C=C/c2ccc(O)cc2)nc2ccccc2c1=O,18,2,-6,23
COCCn1c(SCC(=O)c2ccc3c(c2)OCCO3)nnc1C(C)C,3,18*,3,8
COc1cc(-c2ccc(Nc3ccccc3C(=O)O)c(OC)c2)ccc1Nc1ccccc1C(=O)O,u,x,25*,12
COC(=O)CN(C#N)c1nc(NC(C)C)nc(NC(C)C)n1,8,69*,1,0
COc1ccc(C=NN=C2SCC(=O)N2c2c(C)n(C)n(-c3ccccc3)c2=O)cc1OC,x,x,5,x
COc1cc2c(cc1/C=C/C(=O)O)OC(C)C2 (stereo not given),55*,3,i,x
CC(=O)c1cc(NC(=O)c2ccccc2)c(=O)oc1C,10,2,5,-17
CN1C(=O)C(O)(CC(=O)/C=C/c2ccco2)c2ccccc21 (stereo not given),7,7,5,6
COc1cc(C(C)=NNC(=O)CN2CCN(S(=O)(=O)c3ccc(C)cc3)CC2)ccc1O,x,x,2,x
NC(=S)Nc1cccc2cc3ccccc3cc12,18,2,-21,47*
N=c1c(C(=O)NCCN2CCOCC2)cc2c(=O)n3ccccc3nc2n1Cc1ccc(F)cc1,7,0,-445,73*
CC(C)c1c(C(=O)NN=Cc2cccc3ccccc23)nnn1-c1nonc1N,x,x,2,x
Cc1cc(NC(=O)CSc2nc3cc(C(=O)NCCCOC(C)C)ccc3c(=O)n2Cc2ccco2)no1,50*,3,-9,-2
O=C(Cc1csc(N2CCOCC2)n1)NN=Cc1ccc(Cl)cc1Cl,x,x,2,x
O=C(O)CC1SC(=NN=Cc2ccc(Br)cc2)N(c2ccccc2)C1=O (stereo not given),x,x,6,x
COc1cc(C=NN2CCN(C3c4ccccc4-c4ccccc43)CC2)ccc1O,x,x,5,x
Cc1ccccc1C=NN1C(=O)CSC1=S,x,x,10,x
Cc1[nH]n(-c2cccc3ccccc23)c(=O)c1C=Nc1sc2c(c1C#N)CCC2,x,x,10,x
SMILES,UBC9 SUMO inh,CTSL1 counter,UCH37 DUB inh,Neddylation inh
COc1ccc(CC(C)=NNC(=S)Nc2ccc(C(C)C)cc2)cc1,x,x,3,x
Cc1cccc(OCCCC(=O)NC(C)C)c1,5,0,1,-3
COc1ccc(OCC(=O)NN=C2CCCc3ccccc32)cc1,x,x,1,x
CC1C/C(=N\NC(N)=S)c2cc(Cl)ccc2S1 (stereo not given),49,68*,x,15
CCN1CCc2c(C#N)c(N3CCOCC3)nc(N3CCOCC3)c2C1,18,3,-18,25
O=S(=O)(O)c1cccc(N=Nc2c(O)ccc3ccccc23)c1,18,1,22*,-104
Cc1[nH]n(-c2ncc(-c3ccccc3)s2)c(=O)c1C(c1ccc(Br)cc1)C(C#N)C#N (stereo not given),64*,-3,3,-4
Cc1[nH][nH]c(=O)c1C(c1c(C)[nH][nH]c1=O)c1cn(Cc2ccccc2Cl)c2ccccc12,70*,x,17,4
COc1cc(CN(CC2CCCO2)C(=O)c2cccs2)cc(OC)c1OC (stereo not given),8,18*,1,0
O=C(NN=Cc1ccccc1C(=O)O)c1cc(-c2ccc3c4c(cccc24)CC3)n[nH]1,x,x,3,x
O=C(CSc1nnnn1-c1ccccc1)NCC1(N2CCCCC2)CCCCC1,x,x,5,-30
Cn1c(-c2cc3ccc(OC(=O)C(C)(C)C)cc3oc2=O)nc2ccccc21,24,-2,i,39
CC1CCN(C(=O)CSc2nc(N)c3c4c(sc3n2)CN(C)CC4)CC1,18,x,-32,35
COC(=O)c1ccc(C=NOCC(=O)Nc2cc(F)ccc2F)cc1,x,x,0,x
